Laboratory results reported in paper PMC4097008 (Molecular immunology, 2014).
Read-outs that look alike come from different tables or passages of the source.

How the values were obtained:
Bla g 4 [1] = target: T1, Bla g 4 (Blattella germanica, UniProt P54962); experiment: isothermal titration calorimetry; type: binding
Outline: (§1)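 Bla g 4 binding enthalpy was recorded by ITC at 25°C in 20 mM phosphate buffer, pH 8.0, with 100 μM protein and test amine titrant at 1 mM initial concentration. Supporting 1H-15N HSQC titrations used 0.2 mM 15N-labelled Bla g 4 (M9, 15N ammonium chloride) in 20 mM acetate, pH 4.5, 10% D2O, at 308 K and 800 MHz. Protein:ligand molar ratios were 1:0, 1:0.5, 1:1 and 1:2.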

Bla g 4 [2] = target: T1, Bla g 4; experiment: isothermal titration calorimetry; type: binding; remark: listed apart in the source
Outline: as §1

T1 sequence (P54962 7-182): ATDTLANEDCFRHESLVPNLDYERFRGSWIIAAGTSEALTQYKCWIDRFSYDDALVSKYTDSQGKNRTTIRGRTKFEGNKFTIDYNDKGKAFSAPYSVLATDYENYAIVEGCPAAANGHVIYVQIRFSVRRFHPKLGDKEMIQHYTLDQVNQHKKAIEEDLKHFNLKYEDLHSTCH

SMILES	Kd (Bla g 4 [1])	Kd (Bla g 4 [2])
NCCc1ccc(O)cc1 [tyramine]	45 nM	
NC[C@H](O)c1ccc(O)cc1 [octopamine]		185 nM
